Apaf1 inhib: blocks human Apaf-1 apoptosome activity; O14727; AID 489030; actives 0.71% (n = 330,000); inhibition, % at 20 µM; reconstituted apoptosome caspase-3 activity, DEVD-Rh110 fluorescence; active = inhibition of at least 40% at 20 µM;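 note: plate controls were DMSO wells for no effect and DEVD-CHO caspase inhibitor wells for full effect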
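detection = Rh110 fluorescence intensity | test system = biochemical Apaf-1 apoptosome reconstitution | also added = cytochrome c and DEVD-Rh110 substrate | schedule = 30 min plus 50 min, RT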
UBC13 polyUb: inhibitors of human UBC13 polyubiquitin chain formation; P61088; TR-FRET; inhibition, % at 20 µM; actives 0.47% (n = 330,000); AID 485273; in the data active = inhibition above about 45%, passing the limit was not always enough
XBP1 UPR activ: adaptive UPR (XBP1) activation; CHO-XBP1 luciferase reporter, IRE1-XBP1 UPR activation, luminescence; percent of tunicamycin response, DMSO as zero; activation, % at 20 µM; actives 0.33% (n = 330,000); AID 463104;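 active = versus positive control, 20 µM dose yields 30% or more activation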;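 note: 100% = tunicamycin at 10 µg/mL and 0% = DMSO only wells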
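Material: IRE1-XBP1 luciferase reporter CHO line / Quantity: one thousand reporter cells per well / Buffer or medium: F12 with 10% serum / Compound: 20 µM single concentration, DMSO 1% / Times: 6 h treatment, 37 °C / Detection: Steady-Glo luciferase glow luminescence, 10 min after reagent addition / Benchmarks: tunicamycin high, DMSO low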
UPR CHOP act: activators of apoptotic arm of unfolded protein response (CHOP). CHO-CHOP luciferase reporter, UPR activation, luminescence; percent of tunicamycin response over DMSO baseline. activation, % at 10 µM. actives 0.34% (n = 330,000). AID 449763;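 active = at 10 µM dose, activation of 40% or more, normalized to positive control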;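 note: 100% = tunicamycin at 10 µg/mL and 0% = DMSO alone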
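System: CHO CHOP reporter cells. Amount: 500 cells per well. Buffer or medium: F12 medium, 10% FBS. Compound dosing: one dose, 10 µM in 0.5% DMSO. Incubation: 6 h compound exposure at 37 °C after overnight seeding. Technique: Steady-Glo luciferase luminescence. Benchmarks: tunicamycin and DMSO controls.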
Mdm2 MdmX PPI: disrupts the human Mdm2-MdmX interaction. O15151+Q00987. inhibition, % at 8 µM. actives 3% (n = 330,000). SaOS-2 split-luciferase Mdm2/MdmX complementation, luminescence;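 active = inhibition of at least 50% at 8 µM in the primary screen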
Mdm2 MdmX conf: human Mdm2/MdmX binding inhibition, confirmed; shares compounds with Mdm2 MdmX PPI; luminescent assay; inhibition, % at 8 µM; actives 55% (n = 10,000); AID 489028; in the data active = inhibition above about 40%
Full FLuc ctr: counter-screen for Mdm2/MdmX inhibitors: full-length luciferase; shares compounds with Mdm2 MdmX PPI; SaOS-2 full-length luciferase counterscreen, luminescence; inhibition, % at 8 µM; actives 77% (n = 6,200); AID 504607;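 active = mean inhibition at 8 µM reaching about 37%, which flags the compound as non-specific, limit read from the data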;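 note: p53-null SaOS-2 cells with luciferase driven by a doxycycline-inducible promoter; compound on cells about two nights before reading with doxycycline added after day one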
* = called active by the depositor. This is a sample that favours compounds with a hit; in the whole collection about 4.1% have one here.

Results for C#CCOCCOCCOCCNc1nc(N2CCN(C(=O)[C@H]([C@@H](C)CC)n3cc([C@@H](N)CO)nn3)CC2)nc(N2CCN(C(=O)[C@H]([C@@H](C)CC)n3cc([C@@H](N)Cc4ccc(O)cc4)nn3)CC2)n1 ?
Apaf1 inhib: 2.4; UBC13 polyUb: 8.5; XBP1 UPR activ: 0.2; UPR CHOP act: -1.1; Mdm2 MdmX PPI: -11.7

How did COc1ccc(-n2nc(C(=O)Nc3nc4ccc(OC)cc4s3)c3ccccc3c2=O)c(OC)c1 do in these assays?
Apaf1 inhib: -1.8; UBC13 polyUb: 1.3; XBP1 UPR activ: 2.7; UPR CHOP act: -2.1; Mdm2 MdmX PPI: 77.4*; Mdm2 MdmX conf: 20.6

How did CC1CCCCN1S(=O)(=O)c1ccc(C(=O)Nc2nnc(-c3ccccn3)o2)cc1 (configuration not stated) do in these assays?
Apaf1 inhib: 7.6; UBC13 polyUb: -26.2; XBP1 UPR activ: 1.0; UPR CHOP act: -0.6; Mdm2 MdmX PPI: 4.5

Results for Cc1nc(-c2cccnc2)sc1C(=O)N/N=C/c1ccccc1Cl ?
Apaf1 inhib: -11.4; UBC13 polyUb: -1.5; XBP1 UPR activ: -0.2; UPR CHOP act: 0.2; Mdm2 MdmX PPI: 69.7*; Mdm2 MdmX conf: 17.7

What do the screens show for `Cc1nc2ccccc2c2oc(C(=O)N3CCN(C(=O)c4ccco4)CC3)cc12`?
Apaf1 inhib: -11.3; UBC13 polyUb: 3.4; XBP1 UPR activ: -0.5; UPR CHOP act: -0.8; Mdm2 MdmX PPI: 28.8

Results for O=C(NNC(=O)c1ccccc1OCc1ccc(F)cc1)c1ccccc1O ?
Apaf1 inhib: 7.0; UBC13 polyUb: -1.8; XBP1 UPR activ: 0.3; UPR CHOP act: 1.1; Mdm2 MdmX PPI: 69.0*; Mdm2 MdmX conf: 73.1*; Full FLuc ctr: 31.1

What do the screens show for `CCc1ccc2[nH]c(=O)c(CN(CCCN3CCOCC3)C(=O)Nc3cccc(Cl)c3)cc2c1`?
Apaf1 inhib: 19.3; UBC13 polyUb: 22.9; XBP1 UPR activ: 0.6; UPR CHOP act: 2.1; Mdm2 MdmX PPI: 50.1*; Mdm2 MdmX conf: 34.3

What do the screens show for `CC(CN1C(C)CCCC1C)OC(=O)c1ccc(Cl)cc1Cl` (configuration not stated)?
Apaf1 inhib: -13.2; UBC13 polyUb: -3.8; XBP1 UPR activ: -1.9; UPR CHOP act: -0.5; Mdm2 MdmX PPI: -13.4

Results for CC(C)=CCC/C(C)=C/CNC(=O)CC1C[C@H](C(=O)N(C(C)C)C(C)C)[C@@]2(C)c3[nH]c4ccccc4c3CCN2C1=O (some centres not stated) ?
Apaf1 inhib: 30.2; UBC13 polyUb: 0.9; XBP1 UPR activ: 10.4; UPR CHOP act: 5.5; Mdm2 MdmX PPI: 52.6*; Mdm2 MdmX conf: -10.3

How did CC(C)(C)OC(=O)N/N=C/c1cccn1-c1ccc([N+](=O)[O-])cc1 do in these assays?
Apaf1 inhib: -3.0; UBC13 polyUb: -1.0; XBP1 UPR activ: 0.3; UPR CHOP act: -0.4; Mdm2 MdmX PPI: -12.3

Results for Cc1ccc2c(c1)c(/C=C/c1cc[n+](C)cc1)c(C)n2C ?
Apaf1 inhib: -2.5; UBC13 polyUb: inactive; XBP1 UPR activ: -1.8; UPR CHOP act: -0.5; Mdm2 MdmX PPI: 82.8*; Mdm2 MdmX conf: 59.3*; Full FLuc ctr: 49.0*

How did CCCc1cc(-c2[nH]ncc2-c2ccc(C(=O)OCC)o2)c(O)cc1O do in these assays?
Apaf1 inhib: 2.8; UBC13 polyUb: 11.0; XBP1 UPR activ: -3.9; UPR CHOP act: -0.3; Mdm2 MdmX PPI: 56.2*; Mdm2 MdmX conf: 18.5

What do the screens show for `NC(=O)C(C(=O)/C=C/c1ccc(Cl)cc1)=C1SCCS1`?
Apaf1 inhib: -6.7; UBC13 polyUb: -15.4; XBP1 UPR activ: -0.7; UPR CHOP act: 9.1; Mdm2 MdmX PPI: 91.9*; Mdm2 MdmX conf: 82.2*; Full FLuc ctr: 49.0*

Results for COc1ccccc1NS(=O)(=O)c1cccc(-n2c(O)c(C=Nc3ccccc3C(=O)O)c3ccccc3c2=O)c1 ?
Apaf1 inhib: 22.8; UBC13 polyUb: -0.9; XBP1 UPR activ: 0.2; UPR CHOP act: 2.6; Mdm2 MdmX PPI: 53.8*; Mdm2 MdmX conf: 58.5*; Full FLuc ctr: 70.3*
